The values that follow come from ChEMBL document CHEMBL1135246, “Structure-activity study of L-cysteine-based N-type calcium channel blockers: optimization of N- and C-terminal substituents” (Bioorg Med Chem Lett, 2002).

In general, IC50 refers to the concentration that gives 50% inhibition.

The subject of test [1] is L-type calcium channel (Mus musculus). Nature of the test: In vitro inhibition of L-type calcium channels in AtT-20 cells. To be noted: att20.
Test [2] deals with Voltage-dependent N-type calcium channel subunit alpha-1B (Homo sapiens, UniProt Q00975). Nature of the test: In vitro inhibition of N-type calcium channels in IMR-32 cells. Format: cell-based. The method in brief:
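N-type channel block was assessed in IMR-32 cells. Cells in suspension were loaded with fura-2/AM for 30 min at 37 °C, and calcium influx ([Ca²⁺]i) was measured. IC50 values are means of multiple determinations, each performed in duplicate.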

A short description of test [3]: In vitro inhibition of L-type calcium channels in AtT-20 cells. The test is classed as functional, cell-based, Mus musculus. To be noted: att20. The method in brief: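 Mouse pituitary tumour AtT-20/D16v-F2 cells, grown in DMEM with 10% FBS and penicillin–streptomycin, served as the L-type channel source. Cells in suspension were loaded with fura-2/AM for 30 min at 37 °C, and calcium influx ([Ca²⁺]i) was read fluorometrically. IC50 values are means of multiple determinations, each run in duplicate.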

Chain of Voltage-dependent N-type calcium channel subunit alpha-1B (Q00975 whole entry): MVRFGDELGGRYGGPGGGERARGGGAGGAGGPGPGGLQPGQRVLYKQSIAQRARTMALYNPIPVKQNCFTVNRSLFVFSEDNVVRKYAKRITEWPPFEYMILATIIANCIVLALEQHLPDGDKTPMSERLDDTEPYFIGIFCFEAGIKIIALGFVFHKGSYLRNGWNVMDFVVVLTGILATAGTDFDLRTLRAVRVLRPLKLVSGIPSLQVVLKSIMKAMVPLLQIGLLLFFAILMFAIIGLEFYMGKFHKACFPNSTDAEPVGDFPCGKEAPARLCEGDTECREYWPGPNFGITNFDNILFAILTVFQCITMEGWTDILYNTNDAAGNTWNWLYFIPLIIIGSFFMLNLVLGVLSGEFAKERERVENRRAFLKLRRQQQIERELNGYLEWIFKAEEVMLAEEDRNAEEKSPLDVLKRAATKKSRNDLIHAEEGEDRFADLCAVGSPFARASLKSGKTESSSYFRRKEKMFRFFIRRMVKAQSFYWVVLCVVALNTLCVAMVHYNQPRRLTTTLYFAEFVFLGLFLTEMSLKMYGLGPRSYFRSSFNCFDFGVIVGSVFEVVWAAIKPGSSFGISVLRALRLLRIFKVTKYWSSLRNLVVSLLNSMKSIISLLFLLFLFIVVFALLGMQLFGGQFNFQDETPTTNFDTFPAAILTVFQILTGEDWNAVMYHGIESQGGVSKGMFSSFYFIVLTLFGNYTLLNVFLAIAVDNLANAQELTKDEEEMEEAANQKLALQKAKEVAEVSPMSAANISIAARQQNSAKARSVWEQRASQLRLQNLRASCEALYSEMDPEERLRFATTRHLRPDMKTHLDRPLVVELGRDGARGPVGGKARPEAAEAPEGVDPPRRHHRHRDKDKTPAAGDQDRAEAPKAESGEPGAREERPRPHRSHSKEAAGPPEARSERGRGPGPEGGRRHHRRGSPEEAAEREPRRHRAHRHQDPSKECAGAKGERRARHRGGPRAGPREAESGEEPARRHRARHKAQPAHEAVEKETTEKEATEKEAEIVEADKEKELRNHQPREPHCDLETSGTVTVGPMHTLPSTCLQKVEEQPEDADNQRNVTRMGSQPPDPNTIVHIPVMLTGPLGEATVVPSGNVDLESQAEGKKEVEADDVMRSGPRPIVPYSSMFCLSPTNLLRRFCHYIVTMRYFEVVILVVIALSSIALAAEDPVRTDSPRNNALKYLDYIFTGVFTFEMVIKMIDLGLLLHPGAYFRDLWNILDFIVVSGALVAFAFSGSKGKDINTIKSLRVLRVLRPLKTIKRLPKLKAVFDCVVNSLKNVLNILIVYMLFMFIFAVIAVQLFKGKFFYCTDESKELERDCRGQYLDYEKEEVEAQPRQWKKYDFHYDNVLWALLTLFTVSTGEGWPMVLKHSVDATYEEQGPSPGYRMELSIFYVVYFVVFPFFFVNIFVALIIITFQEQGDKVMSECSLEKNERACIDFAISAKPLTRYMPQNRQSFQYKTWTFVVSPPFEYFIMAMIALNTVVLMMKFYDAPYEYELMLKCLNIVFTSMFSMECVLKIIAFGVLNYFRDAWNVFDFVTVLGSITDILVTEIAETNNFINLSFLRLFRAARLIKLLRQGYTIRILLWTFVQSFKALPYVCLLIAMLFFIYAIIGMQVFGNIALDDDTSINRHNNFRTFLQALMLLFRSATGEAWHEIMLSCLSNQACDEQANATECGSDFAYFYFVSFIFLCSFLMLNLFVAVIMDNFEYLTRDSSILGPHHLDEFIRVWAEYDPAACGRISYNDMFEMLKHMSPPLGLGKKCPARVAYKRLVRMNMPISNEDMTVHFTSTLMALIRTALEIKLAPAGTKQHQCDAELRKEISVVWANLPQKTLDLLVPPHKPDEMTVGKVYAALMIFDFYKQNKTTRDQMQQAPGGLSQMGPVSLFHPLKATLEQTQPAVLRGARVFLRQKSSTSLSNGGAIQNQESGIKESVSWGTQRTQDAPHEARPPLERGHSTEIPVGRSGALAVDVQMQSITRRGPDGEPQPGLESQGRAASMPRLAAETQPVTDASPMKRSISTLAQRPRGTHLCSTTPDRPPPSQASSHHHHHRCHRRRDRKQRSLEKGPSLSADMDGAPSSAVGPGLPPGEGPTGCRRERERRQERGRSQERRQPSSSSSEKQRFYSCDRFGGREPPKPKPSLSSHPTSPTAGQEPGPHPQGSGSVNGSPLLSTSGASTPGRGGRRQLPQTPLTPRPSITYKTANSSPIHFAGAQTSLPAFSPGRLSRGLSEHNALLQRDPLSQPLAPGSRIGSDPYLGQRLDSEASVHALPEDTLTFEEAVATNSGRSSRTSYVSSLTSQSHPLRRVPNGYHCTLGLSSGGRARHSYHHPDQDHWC

For the compound `O=C(NCc1ccc(Oc2ccccc2)cc1)[C@H](CSCC1CCCCC1)NC(=O)[C@@H]1CSCN1CCO`, the IC50 in test [1] was 1100 nM; in test [2] it was 350 nM.
For `COC(=O)N1CSC[C@H]1C(=O)N[C@@H](CSCC1CCCCC1)C(=O)NCc1ccc(Oc2ccccc2)cc1`, in that order: 870 nM and 120 nM.
The like results for `COCCN1CSC[C@H]1C(=O)N[C@@H](CSCC1CCCCC1)C(=O)NCc1ccc(Oc2ccccc2)cc1` were, in that order, 600 nM and 200 nM.
For `CN(C)c1ccc(CNC(=O)[C@H](CSCC2CCCCC2)NC(=O)[C@@H]2CSCN2C(=O)OC(C)(C)C)cc1`, in that order: 950 nM and 610 nM.
On to `CC(C)COC(=O)N1CSC[C@H]1C(=O)N[C@@H](CSCC1CCCCC1)C(=O)NCc1ccc(Oc2ccccc2)cc1`, for which the half-inhibitory concentration (IC50) in test [1] was 1200 nM; in test [2], 360 nM.
With `COc1ccc(CNC(=O)[C@@H](N)CSCC2CCCCC2)cc1`, the IC50 in test [2] was determined as 5800 nM.
With `COCC(=O)N1CSC[C@H]1C(=O)N[C@@H](CSCC1CCCCC1)C(=O)NCc1ccc(Oc2ccccc2)cc1`, the 50% inhibitory concentration (IC50) in test [1] is 930 nM; in test [2], 120 nM.
Consider `O=C(N[C@@H](CSCC1CCCCC1)C(=O)NCc1ccc(Oc2ccccc2)cc1)[C@@H]1CSCN1`, for which the 50% inhibitory concentration (IC50) in test [1] stood at 2000 nM; in test [2] it was 290 nM.
The like results for `C=CCOC(=O)N1CSC[C@H]1C(=O)N[C@@H](CSCC1CCCCC1)C(=O)NCc1ccc(Oc2ccccc2)cc1` were, in that order, 440 nM and 330 nM.
With `CC(C)(C)OC(=O)N1CSC[C@H]1C(=O)N[C@@H](CSCC1CCCCC1)C(=O)NCc1ccc(Oc2ccccc2)cc1`, the IC50 in test [1] was 1700 nM.
For `COc1ccc(CNC(=O)[C@H](CSCC2CCCCC2)NC(=O)C2CCCCC2)cc1`, the half-maximal inhibitory concentration (IC50) in test [3] came to 1900 nM; in test [2] it was 1300 nM.
For `COc1ccc(CNC(=O)[C@H](CSCC2CCCCC2)NC(=O)C2CCCC2)cc1`, in that order: 2300 nM and 920 nM.
For `COc1ccc(CNC(=O)[C@H](CSCC2CCCCC2)NC(=O)c2cscn2)cc1`, in that order: 2700 nM and 1900 nM.
Consider `CC(C)(C)OC(=O)N1CSC[C@H]1C(=O)N[C@@H](CSCC1CCCCC1)C(=O)NCc1ccc(OCc2ccccc2)cc1`, for which the results for the concentration for half-maximal inhibition (IC50) in test [1] and in test [2] were 1500 nM and 500 nM, respectively.
In the case of `COc1ccc(CNC(=O)[C@H](CSCC2CCCCC2)NC(=O)OCC(C)C)cc1`, the values for the concentration for half-maximal inhibition (IC50) in test [3] and in test [2] were 1500 nM and 720 nM, respectively.
In the case of `CC(C)(C)OC(=O)N1CSC[C@H]1C(=O)N[C@@H](CSCC1CCCCC1)C(=O)NCc1ccc(O)cc1`, the results for the concentration for half-maximal inhibition (IC50) in test [1] and in test [2] were 2800 nM and 1800 nM, respectively.
As for `COc1ccc(CNC(=O)[C@H](CSCC2CCCCC2)NC(=O)CC(C)C)cc1`, the values for the IC50 in test [3] and in test [2] were 2700 nM and 1200 nM, respectively.
As for `CC(C)(C)OC(=O)N1CSC[C@H]1C(=O)N[C@@H](CSCC1CCCCC1)C(=O)NCc1ccc([N+](=O)[O-])cc1`, the IC50 in test [1] turned out to be 500 nM; in test [2], 600 nM.
